{"source": "paper PMC3540799", "about": "(NeuroImage, 2012)", "key": {"HDAC class IIa enzymes": {"tested_on": "HDAC class IIa enzymes", "test": "SAHA-mediated dose-dependent inhibition of [18F]FAHA accumulation in the brain", "format": "in vivo, rhesus macaques", "details": "pretreatment with increasing doses of SAHA; blood plasma"}, "[1]": {"details": "cited from earlier work"}, "[2]": {"test": "Dynamic PET/CT/MRI of the brain with compartmental pharmacokinetic modeling", "format": "in vivo, rhesus macaques", "details": "for k1 (influx rate constant) / k2 (efflux rate constant) / k3 rate constant: baseline", "method_in_brief": "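Four rhesus macaques (2 male, 2 female): atropine 0.04 mg/kg i.m., ketamine 10–15 mg/kg i.m., isoflurane 1–3% in oxygen; i.v. tracer via saphenous vein. Baseline dynamic PET with the 18F-labelled HDAC substrate and, separately, its 18F-labelled cleavage product. Carotid-derived plasma input was corrected by plasma-to-blood ratio and radio-HPLC metabolite fractions. Rate constants came from two-input, three-tissue-compartment fitting of regional brain time-activity curves.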"}, "[3]": {"test": "Radioactivity and radiolabeled metabolites in blood plasma", "format": "in vivo, rhesus macaques", "method_in_brief": "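Macaques received atropine and ketamine i.m., then isoflurane 1–3% in oxygen. Tracer was given i.v. via saphenous vein, and venous blood (0.5 mL) was drawn at 0, 1, 2, 3, 5, 10 and 30 min. Whole blood and plasma were gamma counted. Heparinized plasma was extracted with 3 volumes acetonitrile and run on radio-HPLC. Parent and metabolite fractions came from peak areas, expressed as %ID/mL.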"}, "[4]": {"details": "up to 3 hours post radiotracer administration; ref Nishii et al., 2011; cited from earlier work"}, "class IIa HDACs": {"tested_on": "class IIa HDACs", "format": "biochemical", "details": "non-radiolabeled FAHA; 10 ng enzyme, 30 min at 30°C"}, "[5]": {"details": "at 30 min after the radiotracer administration; ref Nishii R, 2007; cited from earlier work"}, "[6]": {"details": "ref Hendricks, et al 2011, Zeglis"}}, "note": "Read-outs that look alike come from different tables or passages of the source.", "data": [{"smiles": "O=C(CCCCCCC(=O)Nc1ccccc1)NO", "note": "[SAHA, vorinostat]", "values": [{"measurement": "effect on circulation half-time and AUC of [18F]FAHA", "setting": "HDAC class IIa enzymes", "result": "dose-dependent log-linear increase"}]}, {"smiles": "Nc1ccccc1NC(=O)c1ccc(CN[11C](=O)OCc2cccnc2)cc1", "note": "[[^11C]MS-275]", "values": [{"measurement": "accumulation in the brain (PET)", "setting": "[1]; ref Hooker, et al 2010", "result": "did not accumulate in the brain"}, {"measurement": "blood-brain barrier (BBB) permeability", "setting": "[1]; ref Hooker, et al 2010", "result": "poor"}]}, {"smiles": "O=C(O)C[18F]", "note": "[[^18F]FACE, [^18F]fluoroacetate]", "values": [{"measurement": "brain-to-muscle concentration ratio", "setting": "[2]; 30 min post injection", "result": "0.78±0.28"}, {"measurement": "whole brain-to-blood concentration ratio", "setting": "[2]; 30 min post injection", "result": "0.55±0.18"}, {"measurement": "k1 (influx rate constant)", "setting": "[2]; Amygdala", "result": "0.020 ± 0.035"}, {"measurement": "k2 (efflux rate constant)", "setting": "[2]; Amygdala", "result": "0.088 ± 0.063"}, {"measurement": "k3 rate constant", "setting": "[2]; Amygdala", "result": "0.047 ± 0.040"}, {"measurement": "k1 (influx rate constant)", "setting": "[2]; Cerebellum", "result": "0.055 ± 0.054"}, {"measurement": "k2 (efflux rate constant)", "setting": "[2]; Cerebellum", "result": "0.202 ± 0.125"}, {"measurement": "k3 rate constant", "setting": "[2]; Cerebellum", "result": "0.044 ± 0.066"}, {"measurement": "k1 (influx rate constant)", "setting": "[2]; Hippocampus", "result": "0.021 ± 0.034"}, {"measurement": "k2 (efflux rate constant)", "setting": "[2]; Hippocampus", "result": "0.118 ± 0.031"}, {"measurement": "k3 rate constant", "setting": "[2]; Hippocampus", "result": "0.054 ± 0.039"}, {"measurement": "k1 (influx rate constant)", "setting": "[2]; Inferior colliculus", "result": "0.019 ± 0.045"}, {"measurement": "k2 (efflux rate constant)", "setting": "[2]; Inferior colliculus", "result": "0.034 ± 0.024"}, {"measurement": "k3 rate constant", "setting": "[2]; Inferior colliculus", "result": "0.022 ± 0.021"}, {"measurement": "k1 (influx rate constant)", "setting": "[2]; Nucleus accumbens", "result": "0.056 ± 0.052"}, {"measurement": "k2 (efflux rate constant)", "setting": "[2]; Nucleus accumbens", "result": "0.179 ± 0.146"}, {"measurement": "k3 rate constant", "setting": "[2]; Nucleus accumbens", "result": "0.025 ± 0.034"}, {"measurement": "k1 (influx rate constant)", "setting": "[2]; Peri-aqueductal gray", "result": "0.021 ± 0.044"}, {"measurement": "k2 (efflux rate constant)", "setting": "[2]; Peri-aqueductal gray", "result": "0.050 ± 0.034"}, {"measurement": "k3 rate constant", "setting": "[2]; Peri-aqueductal gray", "result": "0.026 ± 0.023"}, {"measurement": "k1 (influx rate constant)", "setting": "[2]; Putamen", "result": "0.024 ± 0.033"}, {"measurement": "k2 (efflux rate constant)", "setting": "[2]; Putamen", "result": "0.059 ± 0.063"}, {"measurement": "k3 rate constant", "setting": "[2]; Putamen", "result": "0.026 ± 0.031"}, {"measurement": "k1 (influx rate constant)", "setting": "[2]; Temporal cortex", "result": "0.016 ± 0.046"}, {"measurement": "k2 (efflux rate constant)", "setting": "[2]; Temporal cortex", "result": "0.037 ± 0.014"}, {"measurement": "k3 rate constant", "setting": "[2]; Temporal cortex", "result": "0.033 ± 0.018"}, {"measurement": "k1 (influx rate constant)", "setting": "[2]; Thalamus", "result": "0.020 ± 0.482"}, {"measurement": "k2 (efflux rate constant)", "setting": "[2]; Thalamus", "result": "0.048 ± 0.067"}, {"measurement": "k3 rate constant", "setting": "[2]; Thalamus", "result": "0.022 ± 0.022"}, {"measurement": "k1 (influx rate constant)", "setting": "[2]; White matter", "result": "0.015 ± 0.019"}, {"measurement": "k2 (efflux rate constant)", "setting": "[2]; White matter", "result": "0.089 ± 0.103"}, {"measurement": "k3 rate constant", "setting": "[2]; White matter", "result": "0.029 ± 0.022"}, {"measurement": "k1 (influx rate constant)", "setting": "[2]; Whole brain", "result": "0.045 ± 0.034"}, {"measurement": "k2 (efflux rate constant)", "setting": "[2]; Whole brain", "result": "0.170 ± 0.145"}, {"measurement": "k3 rate constant", "setting": "[2]; Whole brain", "result": "0.033 ± 0.065"}, {"measurement": "efflux rate constant k2FACE relative to that of [18F]FAHA", "setting": "[2]; fold less than [18F]FAHA", "result": "4 to 10", "unit": "fold"}, {"measurement": "[18F]fluoride in blood plasma", "setting": "[3]; 30 min post [18F]FACE administration", "result": "< 2 % of total radioactivity"}, {"measurement": "Partition of [18F]FACE-derived radioactivity in blood between RBCs and plasma", "setting": "[3]; rhesus monkey, in vivo", "result": "70.2±8.4", "unit": "%"}, {"measurement": "[18F]fluorocitrate anabolite in blood", "setting": "[4]", "result": "not detectable"}]}, {"smiles": "O=C(C[18F])NCCCCCC(=O)Nc1ccccc1", "note": "[[^18F]FAHA, 6-([^18F]fluoroacetamido)-1-hexanoicanilide]", "values": [{"measurement": "k1 (influx rate constant)", "setting": "[2]; Amygdala", "result": "0.512 ± 0.1283"}, {"measurement": "k2 (efflux rate constant)", "setting": "[2]; Amygdala", "result": "0.493 ± 0.118"}, {"measurement": "k3 rate constant", "setting": "[2]; Amygdala", "result": "0.259 ± 0.093"}, {"measurement": "k1 (influx rate constant)", "setting": "[2]; Cerebellum", "result": "0.645 ± 0.2594"}, {"measurement": "k2 (efflux rate constant)", "setting": "[2]; Cerebellum", "result": "1.001 ± 0.475"}, {"measurement": "k3 rate constant", "setting": "[2]; Cerebellum", "result": "0.380 ± 0.279"}, {"measurement": "k1 (influx rate constant)", "setting": "[2]; Hippocampus", "result": "0.595 ± 0.071"}, {"measurement": "k2 (efflux rate constant)", "setting": "[2]; Hippocampus", "result": "0.883 ± 0.738"}, {"measurement": "k3 rate constant", "setting": "[2]; Hippocampus", "result": "0.279 ± 0.213"}, {"measurement": "k1 (influx rate constant)", "setting": "[2]; Inferior colliculus", "result": "0.706 ± 0.2366"}, {"measurement": "k2 (efflux rate constant)", "setting": "[2]; Inferior colliculus", "result": "0.644 ± 0.312"}, {"measurement": "k3 rate constant", "setting": "[2]; Inferior colliculus", "result": "0.267 ± 0.108"}, {"measurement": "k1 (influx rate constant)", "setting": "[2]; Nucleus accumbens", "result": "0.626 ± 0.5812"}, {"measurement": "k2 (efflux rate constant)", "setting": "[2]; Nucleus accumbens", "result": "1.181 ± 1.6532"}, {"measurement": "k3 rate constant", "setting": "[2]; Nucleus accumbens", "result": "0.401 ± 0.296"}, {"measurement": "k1 (influx rate constant)", "setting": "[2]; Peri-aqueductal gray", "result": "0.619 ± 0.2961"}, {"measurement": "k2 (efflux rate constant)", "setting": "[2]; Peri-aqueductal gray", "result": "0.554 ± 0.256"}, {"measurement": "k3 rate constant", "setting": "[2]; Peri-aqueductal gray", "result": "0.236 ± 0.088"}, {"measurement": "k1 (influx rate constant)", "setting": "[2]; Putamen", "result": "0.708 ± 0.3726"}, {"measurement": "k2 (efflux rate constant)", "setting": "[2]; Putamen", "result": "0.731 ± 0.617"}, {"measurement": "k3 rate constant", "setting": "[2]; Putamen", "result": "0.328 ± 0.079"}, {"measurement": "k1 (influx rate constant)", "setting": "[2]; Temporal cortex", "result": "0.438 ± 0.2453"}, {"measurement": "k2 (efflux rate constant)", "setting": "[2]; Temporal cortex", "result": "0.558 ± 0.2452"}, {"measurement": "k3 rate constant", "setting": "[2]; Temporal cortex", "result": "0.158 ± 0.056"}, {"measurement": "k1 (influx rate constant)", "setting": "[2]; Thalamus", "result": "0.765 ± 0.4308"}, {"measurement": "k2 (efflux rate constant)", "setting": "[2]; Thalamus", "result": "0.604 ± 0.365"}, {"measurement": "k3 rate constant", "setting": "[2]; Thalamus", "result": "0.192 ± 0.032"}, {"measurement": "k1 (influx rate constant)", "setting": "[2]; White matter", "result": "0.463 ± 0.2052"}, {"measurement": "k2 (efflux rate constant)", "setting": "[2]; White matter", "result": "0.810 ± 0.269"}, {"measurement": "k3 rate constant", "setting": "[2]; White matter", "result": "0.187 ± 0.135"}, {"measurement": "k1 (influx rate constant)", "setting": "[2]; Whole brain", "result": "0.424 ± 0.2637"}, {"measurement": "k2 (efflux rate constant)", "setting": "[2]; Whole brain", "result": "0.611 ± 0.5713"}, {"measurement": "k3 rate constant", "setting": "[2]; Whole brain", "result": "0.192 ± 0.222"}, {"measurement": "whole brain Ki of [18F]FAHA relative to Ki of [18F]FACE", "setting": "[2]; whole brain", "result": "about 50 fold"}, {"measurement": "Kcat values for class IIa HDACs compared with other classes of HDACs", "setting": "class IIa HDACs", "result": "two orders of magnitude higher"}, {"measurement": "fraction of [18F]FAHA catabolized to [18F]FACE in blood plasma", "setting": "[3]; by 30 min post injection", "result": "almost all"}, {"measurement": "accumulation of [18F]FAHA in the brain", "setting": "[5]", "result": "significant accumulation"}]}, {"smiles": "O=C(CCCCCCC(=O)Nc1ccc([18F])cc1)NO", "note": "[[^18F]SAHA, [^18F]suberoylanilide hydroxamic acid]", "values": [{"measurement": "accumulation in the brain (PET)", "setting": "[1]; [6]", "result": "did not accumulate in the brain"}, {"measurement": "washout from the brain", "setting": "[1]; [6]", "result": "excessive washout"}]}]}
